Rows were chosen to be rich in hits. Some 12% of all compounds tested hit in one or more screens of this group.
Diaphorase inh = diaphorase inhibition or chemical oxidation counter-screen | diaphorase resazurin-to-resorufin fluorescence, NADH, 16 min; bacterial (C. kluyveri) enzyme, not human | inhibition, % at 20 µM | 0.69% of 190,000 active | AID 1217;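 active = primary screen inhibition at 20 µM above a set limit, cut at about 50% in these data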
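System: Diaphorase enzyme from Clostridium kluyveri | Amount: Enzyme working solution with 0.14 U/mL diaphorase | Benchmarks: No-NADH positive control and DMSO neutral control | Signal: Fluorescence of resorufin formed from resazurin, Ex 544/Em 590 nm | Schedule: 16-min room-temperature incubation before reading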
L major viab = reduces viability of Leishmania major promastigotes; resazurin fluorescence viability; 9% of 200,000 active; inhibition, % at 10 µM; in the data active = inhibition above about 50%;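 also: promastigotes grown with compound for 44 hours at 28 °C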
Diaphorase act = diaphorase activation or chemical reduction counter-screen; AID 1229; Diaphorase/resazurin coupled assay, resorufin fluorescence, 16 min; active compounds read high; 1 = vehicle wells, 0 = NADH-free wells; 0.005% of 190,000 active; activation factor at 20 µM;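 active = diaphorase activity raised at least twofold by the compound at 20 µM; inactive = activation factor below 2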
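Material: purified diaphorase enzyme from Clostridium kluyveri / Medium: HEPES pH 7.4 buffer with MgCl2 and Tween 20 / Schedule: enzyme reaction of 16 min at room temperature / Measured by: resorufin fluorescence, excitation 544 nm, emission 590 nm / Evaluation: rise in resorufin formation, marking diaphorase activation or chemical reduction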
ROMK primary = human ROMK K+ channel modulation, primary screen; 2% of 130,000 active; B-score at 10 µM; Tet-inducible ROMK, thallium flux fluorescence; actives lie on both sides; P48048;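 active = signal ratio slope over the read window, or its plate-corrected B-score, at least 3 SD from the plate mean, either direction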;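 also: B-score of the F/F0 ratio slope over 7 to 12 s after thallium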
Target sequence (P48048 whole entry, looked up): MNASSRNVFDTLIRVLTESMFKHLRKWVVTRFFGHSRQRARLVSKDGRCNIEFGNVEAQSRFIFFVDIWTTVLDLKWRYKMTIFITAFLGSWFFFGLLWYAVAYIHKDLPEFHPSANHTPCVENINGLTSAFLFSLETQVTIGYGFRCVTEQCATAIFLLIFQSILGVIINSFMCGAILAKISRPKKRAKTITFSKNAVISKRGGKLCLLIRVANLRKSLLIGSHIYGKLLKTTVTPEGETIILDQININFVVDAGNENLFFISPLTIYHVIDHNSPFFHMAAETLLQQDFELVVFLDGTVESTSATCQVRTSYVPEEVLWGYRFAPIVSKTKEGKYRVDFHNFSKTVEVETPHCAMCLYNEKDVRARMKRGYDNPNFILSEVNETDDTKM
Cl transport mod = modulators of human KCC2 chloride dependent transport; B-score of Tl+ flux slope (higher = more flux/activation; lower = inhibition) at 10 µM; KCC2 cells, thallium flux FluoZin-2 fluorescence; Q9H2X9; 2.2% of 190,000 active;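 active = thallium flux slope and its plate-corrected score both differing from the plate sample mean at a set confidence after two filtering rounds, in either direction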;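 also: slope of fluorescence scaled to starting intensity during 10 to 20 s after thallium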
WT yeast gro inh = growth inhibition of WT yeast, mitochondrial fusion screen; mitochondrial fusion phenotypic screen, WT strain; inhibition, % at 10 µM; 2.1% of 190,000 active; AID 1362; in the data active = inhibition above about 58%; tested in S. cerevisiae
Large screens that a line does not name were inactive.

Cc1ccc(CNS(=O)(=O)c2ccc3c(c2)n(C)c(=O)c(=O)n3C)cc1	L major viab 99.3
COCCN1Cc2cccc(C(=O)Nc3cc(C)cc(C)c3)c2C1=O	none
Cc1cc(C)c(C)c(S(=O)(=O)Nc2ccccc2C(=O)NCCCN2CCOCC2)c1C	L major viab 97
COC(=O)c1cc2sccc2n1Cc1nc(-c2cccc(Cl)c2)oc1C	L major viab 64 (no result: ROMK primary)
Cc1cc(=O)n2cccc(O)c2n1	Diaphorase inh 63
Cc1ccccc1N=C1SC(CC(=O)Nc2ccc3ccccc3c2)C(=O)N1Cc1ccccn1 (stereo not given)	L major viab 98
O=C(CN1C(=O)NC2(CCCCCCC2)C1=O)NCc1cccs1	none (no result: ROMK primary)
COc1ccc(C(=O)NCCn2cc(SCC(N)=O)c3ccccc32)cc1	none (no result: Diaphorase inh, L major viab, Diaphorase act, WT yeast gro inh)
CCOC(=O)Cc1csc(NC(=O)c2ccc(C)cc2)n1	none
Nc1ccc2c(c1)nc(Cc1ccccc1)n2CCO	none (no result: ROMK primary, Cl transport mod)
Cn1c(-c2cccc3ccccc23)n[nH]c1=S	none
CS(=O)(=O)N(Cc1cc2ccccc2[nH]c1=O)C1CCCCC1	WT yeast gro inh 93.9 (no result: ROMK primary)
COc1ccccc1CC(NC(C)=O)C(=O)N1CCN(C(=O)Nc2ccccc2Cl)CC1 (stereo not given)	none
O=C(O)c1cc([N+](=O)[O-])ccc1NCCc1ccccc1	none (no result: Diaphorase inh, L major viab, Diaphorase act, ROMK primary, WT yeast gro inh)
O=C(O)CCSc1nnc(COc2cccc3ccccc23)n1-c1cccc(Cl)c1	none
O=C(Nc1nc(-c2ccccn2)cs1)C1COc2ccccc2O1 (stereo not given)	L major viab 77 (no result: ROMK primary)
CCCCNC(=O)c1cc2c(=O)n3cccc(C)c3nc2n(CCN2CCOCC2)c1=N	none
c1ccc(CCN=C2CCCc3c2[nH]c2ccccc32)cc1	none (no result: Diaphorase inh, L major viab, Diaphorase act, ROMK primary, WT yeast gro inh)
CC(C)NC(=O)c1ccc2c(c1)S(=O)(=O)c1ccccc1C2=O	none
O=C(CSc1nc2ccccc2c(=O)n1Cc1ccco1)N1CCCCCC1	L major viab 79
CCCCC(CC)C(=O)Oc1ccc(O)c(C(C)(C)C)c1 (stereo not given)	WT yeast gro inh 91
CN1CCc2c(sc3c2C(=O)NC(c2cccs2)N3)C1 (stereo not given)	none (no result: ROMK primary, Cl transport mod)
COc1ccc(Cn2nnnc2C(c2cccs2)N2CCCCCC2)cc1 (stereo not given)	L major viab 56.9 (no result: ROMK primary)
COCCn1c(C(=O)N2CCCC2)cc2c1C[C@H]1CN(C(=O)c3ccccc3)[C@@](Cc3ccc(F)cc3)(C(=O)OC)[C@@H]21	none
COC(=O)C1CCN(Cc2ccc(C)cc2)CC1	L major viab 90.8 (no result: ROMK primary)
CC(NC(=O)/C(C#N)=C/c1ccco1)c1ccccc1 (stereo not given)	none (no result: Diaphorase inh, L major viab, Diaphorase act, ROMK primary, WT yeast gro inh)
Cc1noc(C)c1S(=O)(=O)NCCN1CCN(c2ccccc2)CC1	none (no result: Cl transport mod)
Cc1nn(-c2ccccc2)c(C)c1C(=O)OCC(=O)N1c2ccccc2NC(=O)C1(C)C	L major viab 88
Cc1cc(C)nc(NS(=O)(=O)c2ccc(N=Cc3c(C)[nH]n(-c4ccccc4)c3=O)cc2)n1	none
C/C(=N\NC(=O)c1ccc(C)cc1C)c1ccc(-n2ccnc2)cc1	L major viab 79 (no result: ROMK primary)
CCn1c(=NC(=O)c2ccc(S(=O)(=O)N3CCOCC3)cc2)sc2cccc(OC)c21	L major viab 99.8 (no result: Cl transport mod)
COc1ccc(CCC(=O)N/N=C\c2cccs2)cc1	none
COc1ccc(C(CNC(=O)c2cccc(Br)c2)N2CCCC2)cc1 (stereo not given)	L major viab 54 (no result: ROMK primary)
CC(C)(C)C1CCC(=NNc2nc3ccccc3[nH]2)CC1 (stereo not given)	L major viab 85
O=C(N/N=C/c1c[nH]c2ccccc12)c1cc(-c2ccccc2)n[nH]1	L major viab 79 (no result: ROMK primary)
CC(C)C(=O)NC(=S)Nc1ccc(S(=O)(=O)N(C)Cc2ccccc2)cc1	WT yeast gro inh 58.5
COCCNC(=S)N(Cc1cc2cc(C)ccc2n2nnnc12)C1CCCC1	none
O=c1c2ccccc2nc2c3ccccc3cnn12	none
COc1ccc(NC(=S)N(Cc2cccnc2)Cc2ccco2)cc1	L major viab 91
CC1CCN(C(=O)/C=C/c2ccc(C(C)(C)C)cc2)CC1	WT yeast gro inh 61.6
Cc1ccc(-n2nnnc2SCC(=O)N2CCc3ccccc3C2)c(C)c1	WT yeast gro inh 61
c1ccc2c(N3CCCCC3)nc(N3CCOCC3)nc2c1	none
Cn1c(N)c(C(=O)COC(=O)C2CC(=O)N(Cc3ccccc3)C2)c(=O)n(C)c1=O (stereo not given)	none
Cc1cc(Br)ccc1NC(=O)CN1C(=O)C2C3CC(c4ccccc4)C(C3)C2C1=O (stereo not given)	L major viab 55, WT yeast gro inh 78 (no result: ROMK primary, Cl transport mod)
Nc1c2c(nc3ccc(Br)cc13)N(Cc1ccccc1)CC2	L major viab 94.1
OCCNCCCCCOc1ccc(F)cc1	L major viab 97.1 (no result: Cl transport mod)
CCOC(=O)c1ccc(N=c2sc(C(=O)OC)cc(=O)n2Cc2ccc3c(c2)OCO3)cc1	L major viab 100 (no result: ROMK primary, Cl transport mod)
Cc1cc(Cl)ccc1Oc1nc(-c2ccc(F)cc2)ccc1C#N	none (no result: Cl transport mod)
COCCC(=O)NNS(=O)(=O)c1ccc(Cl)cc1	none
OCCNc1nc(Nc2ccc(Br)cc2)nc2ccccc12	L major viab 100.5
O=[N+]([O-])c1cc(C(F)(F)F)ccc1NCCc1c[nH]c2ccccc12	WT yeast gro inh 61.9 (no result: ROMK primary)
CSc1nc(-c2ccco2)nn1S(=O)(=O)c1ccc(C)cc1	Diaphorase inh 58 (no result: ROMK primary)
CNS(=O)(=O)c1ccc(NC(=O)c2ccccn2)cc1	none
CN(C)S(=O)(=O)c1ccc(Cl)c(C(=O)Nc2ccccc2[N+](=O)[O-])c1	L major viab 60.8
CCOc1ccccc1NC(=O)C(NCCN(C)C)c1ccccc1 (stereo not given)	none
O=C(NNc1cccc(Cl)n1)Nc1cccc(Cl)c1	L major viab 97.1
COc1ccc(OC)c(NC(=O)Cn2cc(C#N)c3cc(Br)ccc32)c1	none (no result: ROMK primary)
Cc1cc(NC(=S)Nc2cccnc2)ccc1Br	none
Cc1cccc(-n2cc(-c3ccccc3)c3c(N4CCOCC4)ncnc32)c1	none
CCOC(=O)c1[nH]c2ccc(OC)cc2c1NC(=O)C(C)N1CCC2(CC1)OCCO2 (stereo not given)	WT yeast gro inh 67.2 (no result: ROMK primary)
COc1ccccc1NS(=O)(=O)c1ccc(Cl)cc1	none
COc1ccc(-c2noc(-c3ccccc3C(=O)Nc3cccnc3)n2)cc1OC	L major viab 71 (no result: Cl transport mod)
Cc1ccc(OCC(=O)N/N=C\c2cccs2)c([N+](=O)[O-])c1	none
O=C(O)CCc1nc(-c2ccccc2)c(-c2ccccc2)o1	Diaphorase inh 80 (no result: L major viab, ROMK primary)
O=C(c1ccc([N+](=O)[O-])c(CS(=O)(=O)c2ccc(Cl)cc2)c1)N1CCCCC1	none
CC1CCN(c2ccc(C(=O)O)cc2NS(=O)(=O)c2ccc(Br)cc2)CC1	none

Screening results: PubChem, several laboratories
